Source: PubChem BioAssay
PGE2 EP2 inh: human EP2 receptor antagonists, primary screen, TR-FRET cAMP, C6 glioma cells; Prostaglandin E2 receptor EP2 subtype (Homo sapiens), P43116; 260,000 compounds, 0.52% hits; inhibition, % at 25 µM; C6 glioma cells expressing human EP2; cells stimulated with saturating PGE2;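 active = percent inhibition above 40 after rounding to a whole number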;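 note: rat C6 glioma host cells with rolipram phosphodiesterase inhibitor present; the protocol text gives 20 µM as final concentration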
Target sequence (P43116 whole entry, looked up): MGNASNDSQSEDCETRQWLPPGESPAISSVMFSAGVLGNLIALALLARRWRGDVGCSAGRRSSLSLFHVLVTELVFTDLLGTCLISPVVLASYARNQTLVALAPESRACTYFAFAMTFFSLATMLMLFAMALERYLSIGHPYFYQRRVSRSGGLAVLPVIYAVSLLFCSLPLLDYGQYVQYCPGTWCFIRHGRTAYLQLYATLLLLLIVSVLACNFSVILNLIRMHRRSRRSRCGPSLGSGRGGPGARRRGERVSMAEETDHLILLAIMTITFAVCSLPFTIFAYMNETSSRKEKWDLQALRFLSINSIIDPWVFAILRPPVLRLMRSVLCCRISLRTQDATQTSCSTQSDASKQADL
T cell modulator: modulators of CD8 T cell-vesicle binding, primary screen, mouse 2C CD8+ T cells, flow cytometry | 330,000 compounds, 0.068% hits | response (vesicle binding), % at 7 µM | 2C CD8+ T cell-vesicle binding; stronger effect = lower value;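 active = response, share of CD8 T cells binding vesicles, and their 90th percentile fluorescence all below set limits, cut at about 80% in these data, passing the limit was not always enough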;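 note: values below 100% mean blocked vesicle binding to the CD8+ T cells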
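Assay system – 2C mouse CD8+ T cells · Also added – QL9-loaded Drosophila micro-vesicles · Timing – Cell–vesicle co-incubation 1.5 h at 37 °C, staining 20 min on ice · Signal – flow cytometry of vesicle-bound cells · Measure – percent CD8+ FL2 mean versus row control · Controls – Peptide-free naked vesicles (low) and QL9 vesicles with 0.7% DMSO vehicle (high)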
MC4R antag cAMP: MC4R antagonists of cAMP signaling, primary screen, cell-based, TR-FRET, antagonist arm of biased-ligand search; inhibition, % at 6.5 µM; 360,000 compounds, 0.48% hits; MC4R-expressing cells, MTII-stimulated cAMP, LANCE TR-FRET;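 active = inhibition above its plate's cutoff, the mean of tested wells on that plate plus 3 SD, cut at about 29% in these data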
Target sequence (P32245 whole entry, looked up): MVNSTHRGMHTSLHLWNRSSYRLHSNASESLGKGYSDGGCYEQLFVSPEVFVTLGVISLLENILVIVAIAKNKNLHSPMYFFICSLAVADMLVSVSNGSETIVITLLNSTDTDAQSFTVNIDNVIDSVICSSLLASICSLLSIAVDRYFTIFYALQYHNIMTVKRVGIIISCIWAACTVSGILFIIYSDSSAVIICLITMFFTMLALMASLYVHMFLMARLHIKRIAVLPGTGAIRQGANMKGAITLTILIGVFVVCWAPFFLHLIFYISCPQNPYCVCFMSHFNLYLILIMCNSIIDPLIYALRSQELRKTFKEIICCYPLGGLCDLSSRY
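Material – human MC4R-expressing U2OS cells · Repeats – no replicates · Detection – TR-FRET with Eu-cAMP and labeled anti-cAMP, 671 nm · Times – compound 30 min, challenge 1 h, detection 1 h · Compound – single nominal compound dose of 6.5 µM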
EP2 modulator: EP2 receptor modulators, cAMP readout, primary screen, cell-based, HTRF cAMP, PGE2 stimulation; EP2-expressing cells, cAMP HTRF FRET, PGE2 co-stimulation; 260,000 compounds, 0.83% hits; induction, % at 25 µM; AID 940, 2007;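 active = compounds whose cAMP rise, as percent of the full-agonist control response, exceeds 60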;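 note: rat C6 glioma line stably carrying human EP2 under a CMV promoter; the protocol text gives 20 µM as final concentration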
MC4R barr agon: MC4R agonists recruiting beta-arrestin, primary screen, cell-based, luminescence, agonist arm of biased-ligand search. Melanocortin receptor 4 (Homo sapiens), P32245. U2OS MC4R beta-arrestin complementation; percent of melanotan II response, DMSO zero. activation, % at 8.9 µM. 360,000 compounds, 0.98% hits;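 active = activation above a per-plate cutoff, the mean activation of sample wells on that plate plus 3 SD, cut at about 8% in these data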
Granule exo inh: LAMP-1 surface exposure blockers, TALL-104 cells – cell-based, flow cytometry, MLPCN library, primary screen; TALL-104 LAMP-1 surface exposure; cells stimulated with thapsigargin and PMA; inhibition, % at 10 µM; 360,000 compounds, 0.66% hits; AID 651702, 2012;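 active = inhibition above about 55%, limit read from the data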
Exocytosis CP01: inhibitors of lytic granule exocytosis, confirmation, TALL-104 cells, flow cytometry, Cherry Pick01 | shares compounds with Granule exo inh | LAMP-1 externalization; stimulated with PMA plus thapsigargin | inhibition, % at 10 µM | 1,500 compounds, 11% hits | AID 651954, 2012; in the data active = inhibition above about 60%
Each line names hits and unclear results; the compound was inactive in the other large screens (follow-up assays come after a bar, where shown). This is a sample that favours compounds with a hit; in the whole collection about 2.6% have one here.

CCOc1ccc(NC(=O)Cn2c(=O)n(CCCC(=O)NC3CCN(Cc4ccccc4)CC3)c(=O)c3ccccc32)cc1	Granule exo inh 61 (no result: PGE2 EP2 inh, EP2 modulator) | Exocytosis CP01 inactive
C[C@@H]1CN([C@@H](C)CO)C(=O)c2cc(NC(=O)Nc3ccc4c(c3)OCO4)ccc2O[C@H]1CN(C)S(=O)(=O)c1cn(C)cn1	Granule exo inh 63.6 (no result: PGE2 EP2 inh, EP2 modulator) | Exocytosis CP01 inactive
Cn1c(=O)oc2cc(S(=O)(=O)N3CCCC(C(=O)NCc4cccs4)C3)ccc21 (stereo not drawn)	none
CCC(=O)Nc1nonc1-c1nc2ccccc2n1CCC(C)C	Granule exo inh 63 | Exocytosis CP01 inactive
CCOC(=O)C1CCCN(C(=O)c2cc3ccccc3cc2OC)C1 (stereo not drawn)	none (no result: PGE2 EP2 inh, T cell modulator, EP2 modulator)
CCCCN(CCCC)c1nc2ccccc2nc1C(C#N)C(=O)NCCCOC (stereo not drawn)	none
Cc1ccc(NC(=O)COc2cccnc2[N+](=O)[O-])cc1S(=O)(=O)N1CCOCC1	none
O=C(NCC1CCCO1)c1cc(S(=O)(=O)Nc2ccc(Br)cc2)ccc1Cl (stereo not drawn)	Granule exo inh 83 | Exocytosis CP01 inactive
COc1ccc(-c2oc3ncnc(NCCCN4CCOCC4)c3c2-c2ccc(OC)cc2)cc1	EP2 modulator 60.9, Granule exo inh 63.3 | Exocytosis CP01 inactive
Fc1cnc(N/N=C/c2ccc(-c3ccc(Br)cc3)o2)nc1N1CCOCC1	none
CCCCC(=O)Nc1ccc(C(=O)NCCN2CCOCC2)cc1	none (no result: PGE2 EP2 inh, EP2 modulator)
Cc1ccsc1CN(C)C(=O)c1ccc(Oc2ccccc2)cc1	Granule exo inh 113.1 (no result: PGE2 EP2 inh, EP2 modulator) | Exocytosis CP01 inactive
COc1ccc(C(C)=O)cc1CN(c1ccccc1OC)S(=O)(=O)c1cccs1	Granule exo inh 91.9 (no result: PGE2 EP2 inh, EP2 modulator) | Exocytosis CP01 inactive
COc1nc(Cl)cn(-c2ccc(C)cc2)c1=O	none
Cn1c(Cl)c(C(=O)Nc2ccc(Cl)cc2)c2ccccc21	Granule exo inh 69 | Exocytosis CP01 inactive
Cc1cccc(CS(=O)(=O)Cc2ccc(C(=O)NCc3cccs3)o2)c1	none
O=C(CCN1CCOCC1)c1ccc(Br)cc1	Granule exo inh 96 | Exocytosis CP01 inactive
CN(C)C(=O)c1c2c(nc3ccccc13)CCCC2	Granule exo inh 107 | Exocytosis CP01 inactive
COCCNC(=S)N(CCN(C)C)Cc1cc2cccc(C)c2[nH]c1=O	none (no result: T cell modulator, MC4R antag cAMP, MC4R barr agon, Granule exo inh)
CCOC(=O)N1CCN(C(=O)CCc2ccccc2)CC1	none (no result: PGE2 EP2 inh, EP2 modulator)
COC(=O)c1ccc(NCc2c(O)ccc(O)c2Br)cc1Cl	Granule exo inh 98 (no result: PGE2 EP2 inh, T cell modulator, EP2 modulator) | Exocytosis CP01 80
O=c1c2ccccc2sn1-c1ccccc1	PGE2 EP2 inh 118, Granule exo inh 99 | Exocytosis CP01 105
CN(CCOc1ccccc1)CC(=O)Nc1ccc([N+](=O)[O-])cc1Cl	Granule exo inh 73 | Exocytosis CP01 inactive
CCn1c(-c2cc(OC)c(OC)c(OC)c2)n[nH]c1=S	none
CC1COCC(C)N1C1=C(Cl)C(=O)c2ccccc2C1=O (stereo not drawn)	Granule exo inh 91 (no result: PGE2 EP2 inh, T cell modulator, EP2 modulator) | Exocytosis CP01 60
Cc1ccc2c(CN(C)Cc3ccc(OC(F)F)cc3)cc(=O)oc2c1C	Granule exo inh 84 (no result: PGE2 EP2 inh, EP2 modulator) | Exocytosis CP01 inactive
c1cnc(N2CCN(c3nc4ccccc4n4cnnc34)CC2)nc1	none
O=C(c1ccccc1)N1CCc2ccccc21	none
CC[C@H](Cn1ncc2ccccc2c1=O)NC(=O)C1(c2ccccc2)CCCC1	none (no result: PGE2 EP2 inh, T cell modulator, MC4R antag cAMP, MC4R barr agon, Granule exo inh)
COC(=O)c1c(NC(=O)CN(C)CC(=O)Nc2ccc(C)cc2)sc2c1CCC(C)C2 (stereo not drawn)	none (no result: PGE2 EP2 inh, EP2 modulator)
COc1ccc(OC)c(CN2CCC(Cc3ccccc3)CC2)c1	Granule exo inh 59.9 (no result: PGE2 EP2 inh, EP2 modulator) | Exocytosis CP01 inactive
O=C(COC(=O)C1CCCCC1)Nc1ccccc1OC(F)F	none
CCN(CC)C(=O)C1CCCN(Cc2cccc(Oc3ccccc3)c2)C1 (stereo not drawn)	Granule exo inh 68 | Exocytosis CP01 inactive
O=C(O)Cc1ccc(NC(=O)c2ccc3c(c2)C(=O)N(Cc2ccco2)C3=O)cc1	none (no result: PGE2 EP2 inh, EP2 modulator)
COCCN1C(=O)CSCC1(C)C(=O)NC(C)C (stereo not drawn)	none (no result: PGE2 EP2 inh, T cell modulator, MC4R antag cAMP, EP2 modulator, MC4R barr agon)
Cc1cc(F)ccc1S(=O)(=O)Nc1ccccc1C(=O)Nc1ccccc1-c1nc2ccccc2[nH]1	Granule exo inh 90.2 | Exocytosis CP01 94.2
O=C1NC(=O)C2C1C(c1ccccc1)N1C3C(=O)NC(=O)C3C(c3ccccc3)N21 (stereo not drawn)	none
O=C(c1ccc2ccccc2c1)C1CCCN(C(=O)c2cccnc2)C1 (stereo not drawn)	Granule exo inh 65.8 (no result: PGE2 EP2 inh, EP2 modulator) | Exocytosis CP01 inactive
Brc1ccc(-c2nnc(Cc3ccccc3)o2)cc1	none
Cc1cc(C)c(CN2CCC(n3nccc3NC(=O)C3CCOC3)CC2)cc1C (stereo not drawn)	none (no result: PGE2 EP2 inh, EP2 modulator)
O=C(Nc1nc(-c2ccc(F)c(F)c2)cs1)C1=COCCO1	none (no result: PGE2 EP2 inh, EP2 modulator)
NC(=O)CC[C@H](NC(=O)c1ccc(F)cc1)C(=O)OCC(=O)NCc1ccc(F)cc1	Granule exo inh 57 | Exocytosis CP01 inactive
Cc1noc(C)c1S(=O)(=O)N(C)C[C@H]1Oc2c(NC(=O)Nc3ccccc3)cccc2C(=O)N([C@H](C)CO)C[C@@H]1C	Granule exo inh 65.4 (no result: PGE2 EP2 inh, EP2 modulator) | Exocytosis CP01 inactive
CCCCCCCN1CCC(=O)N([C@H](CO)CC(C)C)CC1	Granule exo inh 81 (no result: PGE2 EP2 inh, EP2 modulator) | Exocytosis CP01 inactive
CC(C)CC(NC(=O)C1CCC(C)CC1)C(=O)Nc1ccccn1 (stereo not drawn)	none
COC(=O)Nc1ccc(S(=O)(=O)Nc2cc(C(F)(F)F)c[nH]c2=O)cc1	none (no result: PGE2 EP2 inh, EP2 modulator)
O=C(Nc1ccc(NC(=O)c2cccnc2Cl)cc1)c1cccc(Cl)c1	none (no result: PGE2 EP2 inh, EP2 modulator)
COc1cc(C)c(CN2CCC(Cc3ccccc3)CC2)cc1C	Granule exo inh 55.6 (no result: PGE2 EP2 inh, EP2 modulator) | Exocytosis CP01 inactive
COC(=O)[C@@H]1C[C@@]2(O)[C@H](O)[C@H](O)[C@H](O)C[C@H]2N1Cc1cccc2ccccc12	Granule exo inh 70 | Exocytosis CP01 inactive
CN(C)CCCNC(=S)NCC(c1ccc(Cl)cc1Cl)c1c[nH]c2ccccc12 (stereo not drawn)	Granule exo inh 92 (no result: PGE2 EP2 inh, EP2 modulator) | Exocytosis CP01 77
Cc1nc(SCC(=O)c2cccs2)c2oc3ccccc3c2n1	none
S=c1[nH]nc(-c2cccnc2)o1	none
